According to ChEMBL document CHEMBL1125185, “Nonpeptide angiotensin II receptor antagonists: the discovery of a series of N-(biphenylylmethyl)imidazoles as potent, orally active antihypertensives” (J Med Chem, 1991):
Active and inactive are the calls of the source. The rule behind the calls is not given here.

Key:
Rattus norvegicus [1] = experiment: Blood pressure lowering activity in renal hypertensive rats after peroral administration; type: functional
In short: (§1)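 Conscious male Sprague-Dawley CD rats, six days after left renal artery ligation and with jugular and carotid cannulae, were dosed by oral gavage at 1-100 mg/kg (4-6 rats/dose). Mean arterial pressure was monitored for 3 h.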

Rattus norvegicus [2] = experiment: Blood pressure lowering activity in renal hypertensive rats after intravenous administration; type: functional
In short: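 Male Sprague-Dawley CD rats had the left renal artery ligated under hexobarbital (100 mg/kg ip). Six days later the jugular vein and carotid artery were cannulated under hexobarbital (90 mg/kg ip). Compound was given intravenously to the conscious hypertensive rats while mean arterial pressure was recorded.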

Angiotensin II receptor = target: T1, Angiotensin II receptor (Rattus norvegicus, UniProt P29089+P25095+P35351); experiment: Inhibition of radioligand [3H]angiotensin II binding to angiotensin II receptor of rat adrenal cortical membrane
T1 sequence (P29089 whole entry): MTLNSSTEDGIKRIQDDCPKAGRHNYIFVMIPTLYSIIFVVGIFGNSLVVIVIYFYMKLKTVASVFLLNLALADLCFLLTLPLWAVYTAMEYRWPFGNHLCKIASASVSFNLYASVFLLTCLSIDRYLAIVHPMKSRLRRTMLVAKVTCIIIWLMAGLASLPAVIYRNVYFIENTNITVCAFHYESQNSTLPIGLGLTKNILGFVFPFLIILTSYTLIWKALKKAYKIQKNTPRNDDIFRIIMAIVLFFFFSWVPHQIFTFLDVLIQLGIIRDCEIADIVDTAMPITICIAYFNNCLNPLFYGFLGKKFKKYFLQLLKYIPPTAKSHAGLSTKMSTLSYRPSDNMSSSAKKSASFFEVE
T1 sequence (P25095 whole entry): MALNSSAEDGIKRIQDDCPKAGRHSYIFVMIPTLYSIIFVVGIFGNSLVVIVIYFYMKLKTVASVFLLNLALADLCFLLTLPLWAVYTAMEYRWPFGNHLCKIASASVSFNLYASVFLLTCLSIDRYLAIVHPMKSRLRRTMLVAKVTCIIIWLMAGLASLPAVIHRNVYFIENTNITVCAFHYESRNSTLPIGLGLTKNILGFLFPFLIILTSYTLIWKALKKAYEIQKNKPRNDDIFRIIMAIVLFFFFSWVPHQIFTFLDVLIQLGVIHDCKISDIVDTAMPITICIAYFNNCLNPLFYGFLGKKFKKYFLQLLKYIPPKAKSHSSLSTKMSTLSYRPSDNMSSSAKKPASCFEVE
T1 sequence (P35351 whole entry): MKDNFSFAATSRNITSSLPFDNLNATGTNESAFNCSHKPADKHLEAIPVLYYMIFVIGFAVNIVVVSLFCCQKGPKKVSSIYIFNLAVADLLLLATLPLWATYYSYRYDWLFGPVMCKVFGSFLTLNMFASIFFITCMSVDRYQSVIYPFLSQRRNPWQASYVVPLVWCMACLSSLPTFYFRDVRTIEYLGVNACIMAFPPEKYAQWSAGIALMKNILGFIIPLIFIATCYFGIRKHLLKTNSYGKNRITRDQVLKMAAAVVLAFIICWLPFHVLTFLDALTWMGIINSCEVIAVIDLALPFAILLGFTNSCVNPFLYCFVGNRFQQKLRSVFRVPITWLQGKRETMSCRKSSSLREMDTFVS
In short: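 Rat adrenal cortical microsomes came from male Sprague-Dawley CD rats (300-400 g) and were prepared at 4 °C in sucrose/EDTA/Tris pH 7.4. Samples were filtered and counted, in duplicate. Specific binding was defined with 1 µM unlabeled AII. IC50 was taken from the linear portion of the displacement curve.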

[3] = Ionization constant for the compound; type: physicochemical, Rattus norvegicus
Rattus norvegicus [4] = experiment: Blood pressure lowering activity in renal hypertensive rats after peroral administration; Inactive indicates fail to cause significant drop in blood pressure even at 100 mg/kg (in vivo); type: functional, organism-based; design: dose 100 mg/kg; in short: as §1

| SMILES | IC50 (Angiotensin II receptor) [µM] | pKa [3] | Activity (Rattus norvegicus [1]) [mg/kg] | Activity (Rattus norvegicus [2]) [mg/kg] | Activity (Rattus norvegicus [4]) |
| --- | --- | --- | --- | --- | --- |
| CCCCc1nc(Cl)c(CNC(=O)OC)n1Cc1ccc(-c2ccccc2-c2nn[nH]n2)cc1 | 0.06 |  | >10 | 1 |  |
| CCCCc1nc(Cl)c(C(=O)N(C)C)n1Cc1ccc(-c2ccccc2C(=O)O)cc1 | 1.3 |  | 10 | 10 |  |
| O=C(O)c1ccccc1-c1ccc(Cn2c(-c3ccccc3)nc(Cl)c2CO)cc1 |  |  | 100 | 10 |  |
| CCCCc1nc(Cl)c(CNC(=O)OCC)n1Cc1ccc(-c2ccccc2C(=O)O)cc1 | 0.2 |  | 100 | 10 |  |
| CCCCc1nc(Cl)c(C(O)c2ccccc2)n1Cc1ccc(-c2ccccc2-c2nn[nH]n2)cc1 (stereo unspecified) | 0.41 |  | >30 | 3 |  |
| CCCCc1nc(Cl)c(/C=N/NS(=O)(=O)c2ccccc2)n1Cc1ccc(-c2ccccc2-c2nn[nH]n2)cc1 | 0.66 |  | 30 | 3 |  |
| CCCCc1nc(Cl)c(CO)n1Cc1ccc(-c2cccc(C(=O)O)c2)cc1 |  |  | 100 | 45 |  |
| CCCCc1nc(Cl)c(CO)n1Cc1ccc(-c2ccccc2-c2[nH]nnc2C#N)cc1 | 0.28 |  | >10 | >1 |  |
| CCCCc1nc(Cl)c(C=O)n1Cc1ccc(-c2cccc(-c3nn[nH]n3)c2)cc1 | > 1 |  | 30 | >10 |  |
| CCCCc1nc(Cl)c(C=O)n1Cc1ccc(-c2ccccc2-c2[nH]nnc2F)cc1 | 13 |  |  | >10 | inactive |
| CCCCc1nc(Cl)c(C=O)n1Cc1ccc(-c2ccccc2-c2nn[nH]n2)cc1 | 0.02 |  | 3 | 0.3 |  |
| CCCCc1nc(Cl)c(C(=O)OC)n1Cc1ccc(-c2ccccc2C(=O)O)cc1 | 0.34 |  | 100 | 10 |  |
| CCCCc1nc(Cl)c(C(N)=O)n1Cc1ccc(-c2ccccc2C(=O)O)cc1 | 0.15 |  | 100 | 10 |  |
| CCCCc1nc(Cl)c(CO)n1Cc1ccc(-c2c(OC)cccc2C(=O)O)cc1 | 3 |  | 100 | 10 |  |
| CCCCc1nc(Cl)c(CNC(=O)NC(C)c2cccc3ccccc23)n1Cc1ccc(-c2ccccc2C(=O)O)cc1 (stereo unspecified) | 0.7 |  |  | >10 | inactive |
| CCCCc1nc(Cl)c(/C=N/NC2=NCCN2)n1Cc1ccc(-c2ccccc2-c2nn[nH]n2)cc1 | 0.29 |  | 30 | 3 |  |
| CCCCc1nc(Cl)c(CNC(=O)OC23C[C@H]4C[C@@H](C2)C[C@@H](C3)C4)n1Cc1ccc(-c2ccccc2C(=O)O)cc1 | 0.6 |  | 30 | 3 |  |
| C=CCOC(=O)NCc1c(Cl)nc(CCCC)n1Cc1ccc(-c2ccccc2C(=O)O)cc1 | 0.39 |  | 100 | 10 |  |
| CCCCc1nc(Cl)c(CNC(=O)Nc2cccc3ccccc23)n1Cc1ccc(-c2ccccc2C(=O)O)cc1 | 3 |  |  | 10 | inactive |
| CCCCc1nc(Cl)c(COC)n1Cc1ccc(-c2ccccc2-c2nn[nH]n2)cc1 |  | 6 | 3 | 1 |  |
| CCCCc1nc(I)c(CO)n1Cc1ccc(-c2ccccc2-c2nn[nH]n2)cc1 |  |  | 10 | 1 |  |
| CCCCc1ncc(CO)n1Cc1ccc(-c2ccccc2C(=O)O)cc1 | 0.27 |  |  | 10 | inactive |
| CCCCc1nc(Cl)c(CO)n1Cc1ccc(-c2ccc(C(=O)O)cc2)cc1 |  |  |  | >10 | inactive |
| CCCCc1nc(Cl)c(COC)n1Cc1ccc(-c2ccccc2C(=O)Nc2nn[nH]n2)cc1 |  |  |  | 10 |  |
| CCCCc1nc(Cl)c(COC(C)=O)n1Cc1ccc(-c2ccccc2C(=O)O)cc1 |  |  | 100 | 10 |  |
| CCCCCCc1nc(Cl)c(CO)n1Cc1ccc(-c2ccccc2C(=O)O)cc1 |  |  |  | 10 | inactive |
| CCCCc1nc(Br)c(CO)n1Cc1ccc(-c2ccccc2-c2nn[nH]n2)cc1 |  |  | 3 | 0.3 |  |
| CCCCc1nc(Cl)c(COC)n1Cc1ccc(-c2ccccc2Cc2nnn[nH]2)cc1 | 0.3 |  | 100 | 10 |  |

More lines, main results first:

| IC50 (Angiotensin II receptor) [µM] | pKa [3] | SMILES | Activity (Rattus norvegicus [1]) [mg/kg] | Activity (Rattus norvegicus [2]) [mg/kg] | Activity (Rattus norvegicus [4]) |
| --- | --- | --- | --- | --- | --- |
|  | 4.5 | CCCCc1nc(Cl)c(COC)n1Cc1ccc(-c2ccccc2NS(=O)(=O)C(F)(F)F)cc1 | 100 | 10 |  |
| 0.062 |  | CCCCc1nc(C(F)(F)F)c(CO)n1Cc1ccc(-c2ccccc2C(=O)O)cc1 | 30 | 3 |  |
| 0.37 |  | CCCCc1nc(Cl)c(CO)n1Cc1ccc(-c2ccccc2-c2n[nH]c(C(F)(F)F)n2)cc1 | 10 | 1 |  |
| 1.9 |  | CCCCc1nc(Cl)c(CO)n1Cc1ccc(-c2cccc(C)c2C(=O)O)cc1 | 10 | 3 |  |
| 35 |  | CCCCc1nc(Cl)c(CO)n1Cc1ccc(-c2ccccc2C(N)=O)cc1 |  |  |  |
| 0.26 | 7 | CCCCc1nc(Cl)c(CO)n1Cc1ccc(-c2ccccc2-c2[nH]nnc2C(=O)OC)cc1 | >10 | >1 |  |
| 0.25 |  | CCCCc1nc(Cl)c(CNC(=O)OC)n1Cc1ccc(-c2ccccc2C(=O)O)cc1 | 30 | 3 |  |
|  | 5 | CCCCc1nc(Cl)c(COC)n1Cc1ccc(-c2ccccc2C(=O)O)cc1 | 100 | 10 |  |
| 0.16 |  | CCCc1nc(Cl)c(CO)n1Cc1ccc(-c2ccccc2C(=O)O)cc1 | 30 | 3 |  |
| 1.7 |  | CCc1nc(Cl)c(CO)n1Cc1ccc(-c2ccccc2C(=O)O)cc1 | 100 | 10 |  |
| 0.26 |  | CCCCc1nc([N+](=O)[O-])c(CO)n1Cc1ccc(-c2ccccc2C(=O)O)cc1 |  | 10 | inactive |
| 0.24 |  | CCCCc1nc(Cl)c(CNC(=O)NC)n1Cc1ccc(-c2ccccc2C(=O)O)cc1 |  | 10 | inactive |
| 0.061 |  | CCCCc1nc(I)c(CO)n1Cc1ccc(-c2ccccc2C(=O)O)cc1 | 100 | 10 |  |
| 3.2 |  | CCCCc1nc(Cl)c(CN)n1Cc1ccc(-c2ccccc2C(=O)O)cc1 |  |  |  |
|  | 9.5 | CCCCc1nc(Cl)c(CO)n1Cc1ccc(-c2ccccc2NC(=O)C(F)(F)F)cc1 |  | 10 | inactive |
|  | 4.5 | CCCCc1nc(Cl)c(CO)n1Cc1ccc(-c2ccccc2NS(=O)(=O)C(F)(F)F)cc1 | 100 | 10 |  |
| 0.09 |  | CCCCc1nc(Br)c(CO)n1Cc1ccc(-c2ccccc2C(=O)O)cc1 | 30 | 3 |  |
| 0.98 |  | CCCCCc1nc(Cl)c(CO)n1Cc1ccc(-c2ccccc2C(=O)O)cc1 | 30 | 3 |  |
